Experimental data as given in ChEMBL document CHEMBL3414491, “Synthesis and antitumor activities evaluation of m-(4-morpholinoquinazolin-2-yl)benzamides in vitro and in vivo” (Eur J Med Chem, 2015).
The source made the active and inactive calls. No cut-off for these calls is given here.

What was measured:
[1] = system: MCF7; test: Antiproliferative activity against human MCF7 cells after 72 hrs by MTT assay; format: functional, cell-based; details: MCF7, 72 h
Outline: (§1)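 MTT: cells seeded at 1500–4000 per well, grown 24 h, then given serial dilutions (1% DMSO final) for 72 h at 37 °C. MTT was added for 4 h, formazan dissolved in DMSO and absorbance read at 490 nm. Three separate experiments in triplicate; IC50 is the concentration giving 50% cell death versus control.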

[2] = Antiproliferative activity against human HCT116 cells after 72 hrs by MTT assay; format: functional, cell-based; details: HCT-116, 72 h; outline: as §1
[3] = system: A549; test: Antiproliferative activity against human A549 cells after 72 hrs by MTT assay; format: functional, cell-based; details: A549, 72 h; outline: as §1
[4] = Antiproliferative activity against human U87MG cells after 72 hrs by MTT assay; format: functional, cell-based, U-87MG ATCC; details: U-87 MG; outline: as §1
[5] = biological target: PI3-kinase p110-alpha/p85-alpha (Homo sapiens, UniProt P42336); test: Inhibition of p110alpha/p85alpha (unknown origin) using L-alpha-phosphatidylinositol incubated for 40 mins by ADP depletion detection based luciferase assay; format: protein-complex assay
[6] = biological target: PI3-kinase p110-delta/p85-alpha (Homo sapiens, UniProt O00329); test: Inhibition of p110delta/p85alpha (unknown origin) using L-alpha-phosphatidylinositol incubated for 40 mins by ADP depletion detection based luciferase assay; format: protein-complex assay
Chain of PI3-kinase p110-delta/p85-alpha (P27986 whole entry): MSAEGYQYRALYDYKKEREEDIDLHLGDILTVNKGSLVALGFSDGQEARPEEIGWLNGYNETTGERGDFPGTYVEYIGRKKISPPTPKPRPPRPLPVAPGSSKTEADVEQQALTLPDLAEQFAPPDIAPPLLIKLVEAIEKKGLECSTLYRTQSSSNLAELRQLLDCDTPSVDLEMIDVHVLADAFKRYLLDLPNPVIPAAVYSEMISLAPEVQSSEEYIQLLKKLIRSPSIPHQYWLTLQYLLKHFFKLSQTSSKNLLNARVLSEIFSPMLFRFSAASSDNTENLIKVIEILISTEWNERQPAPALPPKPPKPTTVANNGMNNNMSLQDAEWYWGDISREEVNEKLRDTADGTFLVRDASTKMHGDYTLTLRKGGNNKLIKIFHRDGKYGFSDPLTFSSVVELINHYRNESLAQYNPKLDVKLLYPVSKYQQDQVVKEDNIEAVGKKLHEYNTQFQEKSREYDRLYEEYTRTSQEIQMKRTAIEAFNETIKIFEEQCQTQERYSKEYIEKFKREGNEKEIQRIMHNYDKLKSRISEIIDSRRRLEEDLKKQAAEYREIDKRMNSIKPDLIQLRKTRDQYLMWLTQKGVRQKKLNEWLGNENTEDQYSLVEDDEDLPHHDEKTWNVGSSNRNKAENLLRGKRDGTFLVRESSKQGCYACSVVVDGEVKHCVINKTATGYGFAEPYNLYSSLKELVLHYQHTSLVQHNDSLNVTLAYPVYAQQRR
Chain of PI3-kinase p110-delta/p85-alpha (O00329 whole entry): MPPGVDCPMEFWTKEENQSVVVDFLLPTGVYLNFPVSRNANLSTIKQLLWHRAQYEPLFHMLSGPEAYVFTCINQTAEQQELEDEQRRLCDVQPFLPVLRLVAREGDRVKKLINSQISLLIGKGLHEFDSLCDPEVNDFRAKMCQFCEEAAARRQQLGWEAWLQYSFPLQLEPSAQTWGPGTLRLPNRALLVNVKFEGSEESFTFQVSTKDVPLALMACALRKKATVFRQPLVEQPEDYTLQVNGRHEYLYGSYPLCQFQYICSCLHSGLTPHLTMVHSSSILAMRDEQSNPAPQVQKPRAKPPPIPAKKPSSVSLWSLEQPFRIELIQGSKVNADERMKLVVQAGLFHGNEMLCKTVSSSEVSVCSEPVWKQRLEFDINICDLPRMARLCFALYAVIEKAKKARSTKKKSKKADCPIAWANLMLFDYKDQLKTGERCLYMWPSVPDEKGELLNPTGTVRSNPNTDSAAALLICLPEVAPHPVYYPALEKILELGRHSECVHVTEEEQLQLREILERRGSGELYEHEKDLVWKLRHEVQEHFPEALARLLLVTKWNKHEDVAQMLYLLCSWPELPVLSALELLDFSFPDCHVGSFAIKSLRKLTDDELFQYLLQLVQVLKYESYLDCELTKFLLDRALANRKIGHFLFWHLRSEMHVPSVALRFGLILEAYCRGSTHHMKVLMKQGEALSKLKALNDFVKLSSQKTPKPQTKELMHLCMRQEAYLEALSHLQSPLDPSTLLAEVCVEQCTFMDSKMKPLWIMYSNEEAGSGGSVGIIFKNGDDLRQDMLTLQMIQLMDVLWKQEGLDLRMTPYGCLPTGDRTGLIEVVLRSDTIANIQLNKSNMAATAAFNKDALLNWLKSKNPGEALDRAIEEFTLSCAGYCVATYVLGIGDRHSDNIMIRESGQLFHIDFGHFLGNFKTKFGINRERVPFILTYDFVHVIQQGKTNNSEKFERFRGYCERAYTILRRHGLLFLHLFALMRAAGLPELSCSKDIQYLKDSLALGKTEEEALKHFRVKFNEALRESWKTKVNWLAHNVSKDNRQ

[7] = biological target: PI3K p110 beta/p85 alpha (Homo sapiens, UniProt P42338); test: Inhibition of p110beta/p85alpha (unknown origin) using L-alpha-phosphatidylinositol incubated for 40 mins by ADP depletion detection based luciferase assay; format: protein-complex assay
Chain of PI3K p110 beta/p85 alpha (P27986 whole entry): as the sequence (P27986 whole entry) above
Chain of PI3K p110 beta/p85 alpha (P42338 whole entry): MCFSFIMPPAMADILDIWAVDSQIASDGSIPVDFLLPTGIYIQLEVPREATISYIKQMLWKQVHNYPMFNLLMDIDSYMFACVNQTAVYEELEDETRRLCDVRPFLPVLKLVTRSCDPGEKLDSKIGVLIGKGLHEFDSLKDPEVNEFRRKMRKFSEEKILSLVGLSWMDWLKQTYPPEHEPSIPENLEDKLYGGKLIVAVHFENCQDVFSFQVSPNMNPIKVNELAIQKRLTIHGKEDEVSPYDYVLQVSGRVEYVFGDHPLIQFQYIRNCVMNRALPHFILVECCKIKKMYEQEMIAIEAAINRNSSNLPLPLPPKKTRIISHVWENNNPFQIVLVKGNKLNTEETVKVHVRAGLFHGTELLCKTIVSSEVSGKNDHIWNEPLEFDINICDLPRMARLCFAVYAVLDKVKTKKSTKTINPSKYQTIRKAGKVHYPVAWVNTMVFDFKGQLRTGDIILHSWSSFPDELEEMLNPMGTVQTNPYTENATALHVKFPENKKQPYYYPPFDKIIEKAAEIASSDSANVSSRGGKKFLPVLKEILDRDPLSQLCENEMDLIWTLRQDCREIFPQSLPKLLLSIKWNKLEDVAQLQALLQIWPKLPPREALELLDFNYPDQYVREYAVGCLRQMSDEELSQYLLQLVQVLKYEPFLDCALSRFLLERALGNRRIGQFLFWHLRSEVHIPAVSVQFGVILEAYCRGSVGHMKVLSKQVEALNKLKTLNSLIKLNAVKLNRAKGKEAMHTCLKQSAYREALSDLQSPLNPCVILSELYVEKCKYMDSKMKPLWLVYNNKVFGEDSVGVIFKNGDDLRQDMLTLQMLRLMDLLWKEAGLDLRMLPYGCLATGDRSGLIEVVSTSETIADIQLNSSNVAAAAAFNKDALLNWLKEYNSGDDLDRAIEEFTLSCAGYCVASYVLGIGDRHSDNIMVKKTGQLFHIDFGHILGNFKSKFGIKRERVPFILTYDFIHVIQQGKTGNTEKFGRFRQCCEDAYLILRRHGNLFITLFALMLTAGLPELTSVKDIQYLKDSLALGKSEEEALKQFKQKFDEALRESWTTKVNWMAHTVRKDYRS

[8] = biological target: PI3-kinase subunit gamma/Phosphoinositide 3-kinase regulatory subunit 5 (Homo sapiens, UniProt P48736); test: Inhibition of p110gamma/PIK3R5 (unknown origin) using L-alpha-phosphatidylinositol incubated for 40 mins by ADP depletion detection based luciferase assay; format: protein-complex assay
Chain of PI3-kinase subunit gamma/Phosphoinositide 3-kinase regulatory subunit 5 (P48736 whole entry): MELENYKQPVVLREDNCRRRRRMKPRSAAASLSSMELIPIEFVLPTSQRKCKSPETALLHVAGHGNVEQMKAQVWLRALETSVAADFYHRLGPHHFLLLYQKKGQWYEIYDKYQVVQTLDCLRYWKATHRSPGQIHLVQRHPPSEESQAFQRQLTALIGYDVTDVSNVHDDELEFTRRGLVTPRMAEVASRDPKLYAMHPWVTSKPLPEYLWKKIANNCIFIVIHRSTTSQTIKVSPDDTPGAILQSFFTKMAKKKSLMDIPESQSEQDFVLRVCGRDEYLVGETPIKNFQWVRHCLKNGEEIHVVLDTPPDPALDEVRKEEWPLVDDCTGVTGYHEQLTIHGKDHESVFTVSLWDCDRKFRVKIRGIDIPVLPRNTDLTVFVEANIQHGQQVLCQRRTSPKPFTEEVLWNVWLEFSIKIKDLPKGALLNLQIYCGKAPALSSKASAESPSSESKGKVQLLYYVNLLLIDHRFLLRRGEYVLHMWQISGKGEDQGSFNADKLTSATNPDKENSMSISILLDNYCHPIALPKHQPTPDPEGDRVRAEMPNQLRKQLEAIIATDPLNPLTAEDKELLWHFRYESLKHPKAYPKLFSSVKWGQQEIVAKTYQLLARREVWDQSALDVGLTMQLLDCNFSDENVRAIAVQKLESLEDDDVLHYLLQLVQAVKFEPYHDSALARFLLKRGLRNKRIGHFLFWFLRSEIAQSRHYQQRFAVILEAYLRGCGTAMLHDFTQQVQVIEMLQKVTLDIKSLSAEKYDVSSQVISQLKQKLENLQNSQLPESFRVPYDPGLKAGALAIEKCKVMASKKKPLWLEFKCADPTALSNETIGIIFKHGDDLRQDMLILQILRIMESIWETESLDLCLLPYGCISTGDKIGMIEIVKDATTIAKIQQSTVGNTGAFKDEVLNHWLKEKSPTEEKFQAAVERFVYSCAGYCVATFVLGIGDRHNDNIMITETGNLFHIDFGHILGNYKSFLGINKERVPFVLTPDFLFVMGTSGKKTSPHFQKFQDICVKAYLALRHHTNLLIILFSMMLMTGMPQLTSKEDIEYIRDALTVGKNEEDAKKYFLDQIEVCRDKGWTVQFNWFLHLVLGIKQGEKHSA
Chain of PI3-kinase subunit gamma/Phosphoinositide 3-kinase regulatory subunit 5 (Q8WYR1 whole entry, further chain): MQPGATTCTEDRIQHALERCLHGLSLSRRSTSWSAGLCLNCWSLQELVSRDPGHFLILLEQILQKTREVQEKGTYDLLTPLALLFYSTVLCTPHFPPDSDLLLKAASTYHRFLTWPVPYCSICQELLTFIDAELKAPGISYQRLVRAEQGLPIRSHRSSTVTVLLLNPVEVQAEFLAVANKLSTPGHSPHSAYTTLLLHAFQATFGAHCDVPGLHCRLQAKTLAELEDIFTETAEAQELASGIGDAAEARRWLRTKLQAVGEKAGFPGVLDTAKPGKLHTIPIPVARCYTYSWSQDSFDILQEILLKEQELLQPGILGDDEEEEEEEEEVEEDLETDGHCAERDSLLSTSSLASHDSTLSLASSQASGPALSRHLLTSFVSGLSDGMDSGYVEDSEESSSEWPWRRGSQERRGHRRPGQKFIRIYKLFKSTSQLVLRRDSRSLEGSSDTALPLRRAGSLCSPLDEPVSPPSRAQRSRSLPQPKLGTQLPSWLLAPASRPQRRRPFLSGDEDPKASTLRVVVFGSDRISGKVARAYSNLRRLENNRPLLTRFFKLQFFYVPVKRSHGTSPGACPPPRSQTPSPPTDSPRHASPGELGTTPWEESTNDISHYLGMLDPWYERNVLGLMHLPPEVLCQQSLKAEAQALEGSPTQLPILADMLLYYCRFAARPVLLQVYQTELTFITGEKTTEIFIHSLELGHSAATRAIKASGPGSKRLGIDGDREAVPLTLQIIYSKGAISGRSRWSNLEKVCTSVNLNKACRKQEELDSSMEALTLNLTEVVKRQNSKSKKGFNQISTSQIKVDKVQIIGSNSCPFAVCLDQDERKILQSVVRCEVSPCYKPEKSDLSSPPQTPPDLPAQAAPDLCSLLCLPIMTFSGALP

[9] = system: CCRF S-180; test: Antitumor activity against mouse S180 cells homografted in mouse assessed as reduction tumor weight at 30 mg/kg, po once daily for 8 days; format: functional; details: CCRF S-180, 192 h
Outline: (§2)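 Mice (19.6 g average) had 3 × 10⁶ S180 cells injected subcutaneously into the flank and were randomized into three groups of 8. From the next day they received compound in NMP/PEG400/H2O (1:8:1) orally once daily for 8 days, or solvent alone. Body weights were recorded daily. On Day 9 tumors and bodies were weighed and tumor-weight inhibitory ratios calculated.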

[10] = system: HCT-116; test: Induction of apoptosis in human HCT116 cells assessed as early apoptotic cells level at 1 uM after 24 hrs by annexin V-FITC/propidium iodide staining based flow cytometry (reference value: 4.36%); format: functional
Outline: (§3)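 HCT-116 cells were seeded at 1.5 × 10⁵ per well, grown 24 h, then treated 24 h; vehicle control was 0.5% DMSO. Cells were stained with an Annexin V-FITC/PI kit and analysed by flow cytometry. Q4 = early apoptotic, Q2 = late apoptotic; apoptosis rate = Q2 + Q4. Means of three independent experiments.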

[11] = system: HCT-116; test: Induction of nuclear fragmentation in human HCT116 cells at 0. 1 to 10 uM after 24 hrs by Hoechst staining based fluorescent microscopy; format: functional, cell-based
Outline: (§4)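 HCT-116 cells (15,000 per well) were grown 24 h, then exposed to 0.1, 1 or 10 µM for 24 h; vehicle control was 0.5% DMSO. Cells were photographed under phase-contrast microscopy, then stained with Hoechst 33258 for 0.5 h at 37 °C, washed with PBS and viewed by fluorescence microscopy.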

[12] = system: Mus musculus; test: Toxicity in mouse homografted with mouse S180 cells assessed as effect on body weight at 15 mg/kg, po once daily for 8 days; format: organism-based, CCRF S-180; parameters: dose 15 mg/kg, route oral; details: in vivo, 192 h; outline: as §2
[13] = system: HCT-116; test: Induction of cell cycle arrest in human HCT116 cells assessed as accumulation at S phase at 3 uM after 24 hrs by propidium iodide staining based flow cytometry (reference value: 38.71%); format: functional
[14] = system: HCT-116; test: Induction of apoptosis in human HCT116 cells at 3 uM after 24 hrs by annexin V-FITC/propidium iodide staining based flow cytometry; format: functional; outline: as §3
[15] = system: CCRF S-180; test: Antitumor activity against mouse S180 cells homografted in mouse assessed as reduction tumor weight at 15 mg/kg, po once daily for 8 days; format: functional; details: CCRF S-180, 192 h; outline: as §2
[16] = system: HCT-116; test: Induction of cellular morphological changes in human HCT116 cells assessed as induction of vacuolization at 1 and 10 uM after 24 hrs by Hoechst staining based phase contrast microscopy; format: functional, cell-based; outline: as §4
[17] = system: HCT-116; test: Induction of apoptosis in human HCT116 cells assessed as early apoptotic cells level at 3 uM after 24 hrs by annexin V-FITC/propidium iodide staining based flow cytometry (reference value: 4.36%); format: functional; outline: as §3
[18] = system: HCT-116; test: Induction of chromatin condensation in human HCT116 cells at 0. 1 to 10 uM after 24 hrs by Hoechst staining based fluorescent microscopy; format: functional, cell-based; outline: as §4
[19] = system: HCT-116; test: Induction of cell cycle arrest in human HCT116 cells assessed as accumulation at G0/G1 phase at 3 uM after 24 hrs by propidium iodide staining based flow cytometry (reference value: 48.31%); format: functional
[20] = system: HCT-116; test: Induction of apoptosis in human HCT116 cells assessed as late apoptotic cells level at 1 uM after 24 hrs by annexin V-FITC/propidium iodide staining based flow cytometry (reference value: 3.08%); format: functional; outline: as §3
[21] = system: Mus musculus; test: Toxicity in mouse homografted with mouse S180 cells assessed as effect on body weight at 30 mg/kg, po once daily for 8 days; format: organism-based, CCRF S-180; parameters: dose 30 mg/kg, route oral; details: in vivo, 192 h; outline: as §2
[22] = system: HCT-116; test: Induction of cellular morphological changes in human HCT116 cells assessed as induction of fragmentation at 1 and 10 uM after 24 hrs by Hoechst staining based phase contrast microscopy; format: functional, cell-based; outline: as §4
[23] = system: HCT-116; test: Induction of apoptosis in human HCT116 cells assessed as late apoptotic cells level at 3 uM after 24 hrs by annexin V-FITC/propidium iodide staining based flow cytometry (reference value: 3.08%); format: functional; outline: as §3
[24] = system: HCT-116; test: Induction of cell cycle arrest in human HCT116 cells assessed as accumulation at G2/M phase at 3 uM after 24 hrs by propidium iodide staining based flow cytometry (reference value: 12.98%); format: functional
[25] = system: HCT-116; test: Induction of cellular morphological changes in human HCT116 cells assessed as induction of cell shrinking at 1 and 10 uM after 24 hrs by Hoechst staining based phase contrast microscopy; format: functional; outline: as §4
[26] = system: HCT-116; test: Induction of apoptosis in human HCT116 cells at 1 uM after 24 hrs by annexin V-FITC/propidium iodide staining based flow cytometry; format: functional; outline: as §3
[27] = Inhibition of PI3K-mediated PI3K/Akt/mTOR pathway in human HCT116 cells assessed as reduction in Akt Ser473 phosphorylation at 10 uM incubated for 1 hr by Western blot method; format: cell-based; details: HCT-116
Outline: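 HCT-116 cells were seeded at 5 × 10⁵ per well and grown 16 h at 37 °C, then exposed to 10 µM for 1 h; vehicle control was 0.5% DMSO. Lysates were normalised by BCA, run on 10% SDS-PAGE, transferred to nitrocellulose and probed for AKT and p-Ser473 AKT, with β-actin as loading control. Detection was by chemiluminescence; bands were quantified densitometrically.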

COCCOc1cc2c(N3CCOCC3)nc(-c3cc(OC)cc(C(N)=O)c3)nc2cc1OC
IC50 [1]: 5.19 µM | IC50 [2]: 890 nM

COc1cc2nc(-c3ccc(C(N)=O)cc3)nc(N3CCOCC3)c2cc1OC
IC50 [1]: 4.6 µM | IC50 [2]: 1250 nM

COc1cc(C(N)=O)cc(-c2nc(N3CCOCC3)c3cc(OC)c(OCc4ccccc4)cc3n2)c1
IC50 [1]: 10.3 µM | IC50 [2]: 6450 nM

COc1cc(C(N)=O)cc(-c2nc(N3CCOCC3)c3cc(OC)c(OCC(=O)N4CCN(C)CC4)cc3n2)c1
IC50 [1]: 18.7 µM | IC50 [2]: 9440 nM

COc1cc2nc(-c3ccc(OC)c(C(N)=O)c3)nc(N3CCOCC3)c2cc1OC
IC50 [3]: 9.63 µM | IC50 [4]: 1900 nM | IC50 [1]: 1.22 µM | IC50 [2]: 470 nM

COc1cc2nc(-c3cc(O)cc(C(N)=O)c3)nc(N3CCOCC3)c2cc1OC
IC50 [5]: 53 nM | IC50 [6]: 260 nM | IC50 [7]: 454 nM | IC50 [3]: 17.2 µM | IC50 [4]: 1840 nM | IC50 [1]: 2.64 µM | IC50 [8]: 394 nM | IC50 [2]: 880 nM

COc1cc(C(N)=O)cc(-c2nc(N3CCOCC3)c3cc(OC)c(OC)cc3n2)c1
IC50 [3]: 9.22 µM | IC50 [4]: 1010 nM | IC50 [1]: 1.75 µM | IC50 [2]: 450 nM

COc1cc2nc(-c3cc(OC(F)(F)F)cc(C(N)=O)c3)nc(N3CCOCC3)c2cc1OC
inhibition in vivo at 30 mg/kg [9]: 64.2% | Activity [10]: 11.5% | IC50 [5]: 96 nM | Activity [11]: Active | Activity [12]: Non-toxic | Activity [13]: 20.11% | Activity [14]: 27.3% | IC50 [6]: 330 nM | inhibition in vivo at 15 mg/kg [15]: 49.3% | Activity [16]: Active | Activity [17]: 16.25% | Activity [18]: Active | Activity [19]: 56.69% | Activity [20]: 6.76% | Activity [21]: Non-toxic | IC50 [7]: 128 nM | Activity [22]: Active | IC50 [3]: 1.68 µM | Activity [23]: 7.59% | Activity [24]: 23.19% | Activity [25]: Active | IC50 [4]: 600 nM | Activity [26]: 22.7% | IC50 [1]: 1.09 µM | IC50 [8]: 465 nM | IC50 [2]: 300 nM | inhibition [27]: Active

COc1cc2nc(-c3cnc(N)nc3)nc(N3CCOCC3)c2cc1OC
IC50 [3]: 3.21 µM | IC50 [4]: 5000 nM | IC50 [1]: 1.38 µM | IC50 [2]: 420 nM

COc1cc(C(N)=O)cc(-c2nc(N3CCOCC3)c3cc(OC)c(OCCN4CCOCC4)cc3n2)c1
IC50 [1]: 5.66 µM | IC50 [2]: 4720 nM

COCCOc1cc2nc(-c3cc(OC)cc(C(N)=O)c3)nc(N3CCOCC3)c2cc1OC
IC50 [1]: > 20 µM | IC50 [2]: 2700 nM

COc1cc(C(N)=O)cc(-c2nc(N3CCOCC3)c3cc(OC)c(OCCN4CCCCC4)cc3n2)c1
IC50 [1]: 6.38 µM | IC50 [2]: 1280 nM

COc1cc2nc(-c3ccc(O)c(C(N)=O)c3)nc(N3CCOCC3)c2cc1OC
IC50 [1]: 7.42 µM | IC50 [2]: 2770 nM

COc1cc(C(N)=O)cc(-c2nc(N3CCOCC3)c3cc(OC)c(OCCN4CCCC4)cc3n2)c1
IC50 [3]: 9.37 µM | IC50 [4]: 2450 nM | IC50 [1]: 1.01 µM | IC50 [2]: 810 nM

COc1cc2nc(-c3cc(OCc4ccccc4)cc(C(N)=O)c3)nc(N3CCOCC3)c2cc1OC
IC50 [1]: 6.93 µM | IC50 [2]: 3830 nM
